Experimental findings from ChEMBL document CHEMBL4052637, “Discovery and Characterization of R/S-N-3-Cyanophenyl-N'-(6-tert-butoxycarbonylamino-3,4-dihydro-2,2-dimethyl-2H-1-benzopyran-4-yl)urea, a New Histone Deacetylase Class III Inhibitor Exerting Antiproliferative Activity against Cancer Cell Lines” (J Med Chem, 2017) are described below.

SMILES strings stand for the structures. Calls of active or inactive are those of the source. The rule behind the calls is not given here.

The target of test [1] is T1, NAD-dependent protein deacetylase sirtuin-2 (Homo sapiens, UniProt Q8IXJ6).
T1 sequence (Q8IXJ6 whole entry): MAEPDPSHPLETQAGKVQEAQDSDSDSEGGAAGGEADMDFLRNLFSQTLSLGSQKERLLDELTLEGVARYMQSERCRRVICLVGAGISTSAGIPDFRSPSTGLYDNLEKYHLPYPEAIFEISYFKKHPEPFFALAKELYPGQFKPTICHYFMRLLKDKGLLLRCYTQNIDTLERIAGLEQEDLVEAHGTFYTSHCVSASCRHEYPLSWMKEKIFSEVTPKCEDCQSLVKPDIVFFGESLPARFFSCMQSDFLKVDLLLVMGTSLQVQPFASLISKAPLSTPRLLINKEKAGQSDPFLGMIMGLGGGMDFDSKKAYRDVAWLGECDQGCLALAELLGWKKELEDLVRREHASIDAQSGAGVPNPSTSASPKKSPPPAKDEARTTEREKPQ
The test can be described thus: Inhibition of N-terminal His-tagged recombinant human SIRT-2 expressed in Escherichia coli using Fluor-de-Lys-SIRT1 as substrate after 15 mins by fluorescence assay.

Test [2] concerns the target NAD-dependent protein deacetylase sirtuin-3, mitochondrial (Homo sapiens, UniProt Q9NTG7). Nature of the test: Inhibition of N-terminal His-tagged recombinant human SIRT-3 expressed in Escherichia coli using Fluor-de-Lys-SIRT1 as substrate after 15 mins by fluorescence assay.
The target in test [3] is T2, NAD-dependent protein deacetylase sirtuin-1 (Homo sapiens) (UniProt Q96EB6).
T2 sequence (whole entry): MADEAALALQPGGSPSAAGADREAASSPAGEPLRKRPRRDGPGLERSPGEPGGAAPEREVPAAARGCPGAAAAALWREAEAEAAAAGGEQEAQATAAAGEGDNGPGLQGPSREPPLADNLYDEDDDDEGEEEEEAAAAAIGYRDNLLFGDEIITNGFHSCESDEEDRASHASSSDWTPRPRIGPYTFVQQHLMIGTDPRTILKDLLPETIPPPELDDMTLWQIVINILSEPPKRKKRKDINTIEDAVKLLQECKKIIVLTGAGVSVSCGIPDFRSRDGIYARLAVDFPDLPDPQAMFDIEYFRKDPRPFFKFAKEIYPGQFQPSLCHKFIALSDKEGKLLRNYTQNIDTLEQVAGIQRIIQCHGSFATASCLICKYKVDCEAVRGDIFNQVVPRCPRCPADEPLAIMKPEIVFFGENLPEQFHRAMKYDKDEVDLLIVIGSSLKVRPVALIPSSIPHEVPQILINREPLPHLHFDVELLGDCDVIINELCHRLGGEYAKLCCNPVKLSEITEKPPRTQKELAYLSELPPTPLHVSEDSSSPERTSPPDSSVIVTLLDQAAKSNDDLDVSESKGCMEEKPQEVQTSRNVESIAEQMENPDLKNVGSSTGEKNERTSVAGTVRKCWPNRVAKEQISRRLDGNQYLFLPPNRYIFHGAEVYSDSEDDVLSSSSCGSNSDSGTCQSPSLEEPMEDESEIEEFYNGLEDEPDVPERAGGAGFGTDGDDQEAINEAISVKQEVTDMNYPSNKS
Nature of the test: Inhibition of SIRT1 in human U373 cells assessed as increase of histone H4 acetylation at 2 uM after 8 hrs by Western blotting method relative to control. It counts as cell-based. (In general: In western blotting, separated proteins are transferred to a membrane and probed.)

Test [4] addresses T2, NAD-dependent protein deacetylase sirtuin-1 (Homo sapiens). The test can be described thus: Inhibition of SIRT1 in human Hs683 cells assessed as increase of histone H4 acetylation at 2 uM after 8 hrs by Western blotting method relative to control. It counts as cell-based.
For test [5], the target named is T3, NAD-dependent protein deacetylase sirtuin-2 (Homo sapiens) (UniProt Q8IXJ6).
T3 sequence (whole entry): T1 sequence (Q8IXJ6 whole entry)
Nature of the test: Inhibition of SIRT2 in human U373 cells assessed as increase of alpha-tubulin acetylation at 2 uM after 8 hrs by Western blotting method relative to control. It counts as cell-based.

Test [6] deals with T3, NAD-dependent protein deacetylase sirtuin-2 (Homo sapiens). The test can be described thus: Inhibition of SIRT2 in human Hs683 cells assessed as increase of alpha-tubulin acetylation at 2 uM after 8 hrs by Western blotting method relative to control. It counts as cell-based.
Test [7] has as its system Hs 683. The test can be described thus: Cell cycle arrest in human Hs683 cells assessed as accumulation at sub-G1 phase at 2 uM after 24 to 48 hrs by propidium iodide staining-based flow cytometry. It counts as functional. The essentials: (§1)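 Cells were exposed to compound at the IC50 for each line from the 72 h MTT assay, or to a reference HDAC inhibitor at 2 μM. Cell cycle distribution was analyzed after 24 and 48 h. Results are mean ± SD of three independent experiments, with p values against control cells.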
On the technique in general: Flow cytometry measures light scatter and fluorescence of single cells or particles in a stream.

The next test concerns U-373MG ATCC. The test can be described thus: Cell cycle arrest in human U373 cells assessed as accumulation at sub-G1 phase at 2 uM after 24 to 48 hrs by propidium iodide staining-based flow cytometry. It counts as functional. The essentials: as §1
Test [8] relates to Hs 683. Nature of the test: Cell cycle arrest in human Hs683 cells assessed as accumulation at G1 phase at 2 uM after 24 to 48 hrs by propidium iodide staining-based flow cytometry. It counts as functional. The gist of the method:
as §1

Chain of NAD-dependent protein deacetylase sirtuin-3, mitochondrial (Q9NTG7 whole entry): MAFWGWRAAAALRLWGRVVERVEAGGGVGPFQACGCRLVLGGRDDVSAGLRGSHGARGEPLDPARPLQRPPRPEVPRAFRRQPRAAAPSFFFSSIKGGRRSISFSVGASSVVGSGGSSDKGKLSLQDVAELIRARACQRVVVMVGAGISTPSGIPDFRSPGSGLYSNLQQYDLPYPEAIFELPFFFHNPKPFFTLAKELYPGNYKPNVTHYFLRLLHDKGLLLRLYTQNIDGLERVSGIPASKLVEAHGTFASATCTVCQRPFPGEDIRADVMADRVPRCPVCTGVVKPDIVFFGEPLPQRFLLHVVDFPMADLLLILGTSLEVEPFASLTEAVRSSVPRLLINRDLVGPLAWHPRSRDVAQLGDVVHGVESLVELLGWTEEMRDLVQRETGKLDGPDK

As to `Cc1ccc(C(=O)Nc2ccc(S(=O)(=O)O)c3cc(S(=O)(=O)O)cc(S(=O)(=O)O)c23)cc1NC(=O)c1cccc(NC(=O)Nc2cccc(C(=O)Nc3cc(C(=O)Nc4ccc(S(=O)(=O)O)c5cc(S(=O)(=O)O)cc(S(=O)(=O)O)c45)ccc3C)c2)c1` [SURAMIN], the half-inhibitory concentration (IC50) in test [1] was 13 µM; in test [2] it was over 200 µM.
`O=C(CCCCCCC(=O)Nc1ccccc1)NO`: the fold change (FC) in test [3] is 7.9; in test [4], 12.6; in test [5], 18.6; in [6], 18.7. Moreover, the result in the test on Hs 683 [7], in the test on U-373MG ATCC and in the test on Hs 683 [8] was Active.

A word on the IC50: it is the midpoint of a concentration-inhibition curve.
